Bioassay records as filed in PubChem BioAssay.
Hits are enriched below; roughly 1.1% of the tested compounds scored in any of these assays.
Diaphorase act = compounds boosting diaphorase resazurin reduction – biochemical, uHTS, resorufin fluorescence, counter-screen for diaphorase-coupled primary assays, primary screen; activation factor at 20 µM; hit rate 0.005% among 190,000; AID 1229, 2008; Diaphorase/resazurin coupled assay, 16 min; stronger effect = higher value; 1 = vehicle wells, 0 = NADH-free wells;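 active means diaphorase activity raised at least twofold by the compound at 20 µM; inactive means activation factor below 2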
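Material: Clostridium kluyveri diaphorase, purified enzyme; Quantity: enzyme 0.07 U/mL final; Medium: HEPES pH 7.4 buffer with MgCl2 and Tween 20; Dosing: single compound dose of 20 µM, 1% DMSO final; Schedule: 16 min reaction at room temperature; Measured by: red resorufin fluorescence at 544/590 nm excitation/emission.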
Diaph inh CS = diaphorase inhibitors and chemical oxidizers, primary screen, counter-screen for diaphorase-coupled primary assays, biochemical, uHTS, resorufin fluorescence. diaphorase resazurin-to-resorufin fluorescence, NADH, 16 min; bacterial (C. kluyveri) enzyme, not human. inhibition, % at 20 µM. hit rate 0.69% among 190,000;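 active means primary screen inhibition at 20 µM above a set limit, cut at about 50% in these data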;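 further: plate controls were DMSO with full reaction for no effect and wells lacking NADH for full effect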
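Assay system – diaphorase enzyme from Clostridium kluyveri · Amount – diaphorase 0.14 U/mL (working solution) · Times – reaction incubation of 16 min at room temperature · Controls – No-NADH positive control and DMSO neutral control · Signal – resorufin fluorescence 544/590 nm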
PMI act satM6P = human PMI activators, high substrate, primary screen, biochemical, fluorescence intensity, near-saturating mannose 6-phosphate | Mannose-6-phosphate isomerase (Homo sapiens), P34949 | coupled PMI enzyme assay, resazurin fluorescence, 20 min; stronger effect = higher value; 1 = untreated enzyme, 0 = substrate-free blank | activation factor at 20 µM | hit rate 0.34% among 190,000 | AID 1216, 2008;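 active means activation factor of 2 or more at 20 µM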
Target sequence (P34949 whole entry, looked up): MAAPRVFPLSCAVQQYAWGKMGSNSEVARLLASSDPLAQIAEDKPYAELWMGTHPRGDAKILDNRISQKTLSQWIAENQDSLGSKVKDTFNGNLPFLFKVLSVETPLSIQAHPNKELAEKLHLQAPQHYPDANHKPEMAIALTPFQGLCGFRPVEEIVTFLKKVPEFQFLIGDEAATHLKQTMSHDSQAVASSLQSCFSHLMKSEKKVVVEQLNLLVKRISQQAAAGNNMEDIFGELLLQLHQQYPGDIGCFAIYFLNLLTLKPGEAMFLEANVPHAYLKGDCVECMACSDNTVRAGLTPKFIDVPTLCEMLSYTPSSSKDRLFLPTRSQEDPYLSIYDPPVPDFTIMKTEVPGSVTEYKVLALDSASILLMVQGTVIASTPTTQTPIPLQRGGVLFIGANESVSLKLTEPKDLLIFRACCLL
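Test system: human phosphomannose isomerase with PGI, G6PDH, diaphorase coupling enzymes; amount: 15 ng/mL PMI; incubation: enzyme reaction with compound 20 min at room temperature; technique: resorufin fluorescence (Ex 544/Em 590 nm) from resazurin via diaphorase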
G6PDH CS = L. mesenteroides G6PDH inhibitors, counter-screen for G6PDH-coupled screening assays, biochemical, Leuconostoc mesenteroides enzyme. inhibition, % at 5 µM. Purified L. mesenteroides G6PDH, diaphorase/resazurin coupled fluorescence, 45 min. glucose-6-phosphate dehydrogenase [Leuconostoc mesenteroides]. hit rate 0.12% among 200,000. AID 1020, 2008; in the data active means inhibition above about 50%
PMI activator = activators of human PMI, primary screen, biochemical, fluorescence intensity, near-Km mannose 6-phosphate; purified human PMI, coupled resazurin fluorescence, 20 min; stronger effect = higher value; 1 = vehicle control, 0 substrate-free wells; Mannose-6-phosphate isomerase (Homo sapiens), P34949; hit rate 0.005% among 190,000; activation factor at 20 µM;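 active means activation factor of 2 or more at 20 µM, relative to plate controls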
* marks the source's active call; other numbers are inactive results.

SMILES | Diaphorase act | Diaph inh CS | PMI act satM6P | G6PDH CS | PMI activator
O=C(O)c1cccc(N/N=C/C2=C(Cl)c3cc(Cl)ccc3SC2)c1 | 0.8 | 17 | 2.5* | 4 | 1.7
CCn1nc(C)c(Br)c1Nc1ccc(Br)cc1 | 0.9 | 12 | 0.9 | 3 | 0.9
COc1cccc2c(SCC(=O)N/N=C/c3ccc(O)c(O)c3)cc(C)nc12 | 0.5 | 54* | 1 | 10 | 0.6
Cc1c(C(=O)O)c(C(=O)O)nc2ccc(N3CCOCC3)cc12 | 0.5 | 55* | 0.2 | 14 | 0.4
Cc1ccc(C2CC(c3ccccc3)=NN2C(=S)Nc2ccccc2)o1 (stereo unspecified) | 0.2 | 76* | 0.8 | 14 | 0.5
CN1C(=O)/C(=C/c2ccccc2OCc2ccccc2)NC1=S | 0.8 | 19 | 0.9 | 11 | 0.9
O=C(CN1CCCc2ccccc21)NC(=O)NC1CCCCC1 | 1.1 | -10 | 1 | 1 | 1.1
Nc1nonc1-c1nc2ccccc2n1CC(=O)N/N=C/c1ccc(-c2cccc(C(=O)O)c2)o1 | 0.5 | 52* | 1.2 | -6 | 1.1
CC(=O)Nc1ccc(CN2CCCC(C(=O)c3ccc(C(F)(F)F)cc3)C2)cc1 (stereo unspecified) | 0.8 | 21 | 0.9 | 9 | 0.9
CCOC(=O)C1=C(C)NC(=O)NC1c1c(C)nn(-c2ccccc2)c1Cl (stereo unspecified) | 0.5 | 52* | 0.4 | 1 | 0.5
CCOC(=O)C1=C(C)NC(SC)=NC1c1ccc(OC)cc1 (stereo unspecified) | 0.9 | 9 | 2.3* | 4 | 1.5
O=C1C(C2=C(O)c3ccccc3C2=O)=Nc2ccccc21 | 0.9 | 10 | 0.8 | 56* | 1.1
O=C(CSc1ccc(-c2ccco2)nn1)N1CCCC1 | 0.8 | 24 | 0.9 | 2 | 1
Cc1ccc(C)c(-c2cc(C(=O)Nc3sc(C)c(C)c3C(N)=O)c3ccccc3n2)c1 | 0.8 | 21 | 0.9 | 3 | 0.9
S=C(Nc1ccc2nc(-c3ccccn3)c(-c3ccccn3)nc2c1)N1CCCCCC1 | 0.7 | 28 | 1.5 | 40 | 1.5
CCC(C)(c1nnnn1-c1c(C)cccc1C)N(N=O)c1ccccc1Cl (stereo unspecified) | 0.8 | 20 | 0.9 | -3 | 0.9
O=C(O)C/C=C(\NC(=O)OCc1ccccc1)C(=O)OCc1ccccc1 | 0.9 | 11 | 2.6* | 3 | 1.9
O=C(CCc1nnc(CCCc2ccccc2)o1)NCC(F)(F)F | 0.5 | 50* | 0.9 | 10 | 0.8
Fc1cccc(Cl)c1CSc1nnc2ccccn12 | 1.1 | -9 | 1 | 0 | 1.1
O=C(O)c1cccc(N2C(=O)/C(=C/c3ccc(SCc4ccc(Cl)cc4)o3)SC2=S)c1 | 0.4 | 62* | 0.3 | 21 | 0.3
CC1=NN(c2ccc(N)cc2)C(=O)C1 | 0.8 | 21 | 2* | 1 | 1.6
COc1ccc2c(c1OC)C(=O)OC2C1c2c(cc3c(c2OC)OCO3)CCN1C (stereo unspecified) | 0.7 | 30 | 1.1 | 8 | 1.1
COc1cc2[nH]c(=O)n(CCC(=O)N3CC=C(c4ccccc4)CC3)c(=O)c2cc1OC | 0.8 | 20 | 0.9 | -2 | 0.9
CC1=NN(c2ccc(S(=O)(=O)O)cc2C)C(=O)C1 | 0.9 | 11 | 2.4* | 10 | 1.6
CC(Sc1ccc2c(c1)OCCO2)C(=O)Nc1ncc(Cl)cc1Cl (stereo unspecified) | 0.4 | 64* | 1.1 | 18 | 1
SMILES | Diaphorase act | Diaph inh CS | PMI act satM6P | G6PDH CS | PMI activator
CC(=O)NS(=O)(=O)c1ccc(NC(=O)COc2ccc(C(=O)c3ccccc3)cc2)cc1 | 1 | 3 | 1.1 | 4 | 1.1
COc1ccc(-c2nc3ccccc3[nH]2)cc1 | 1 | 4 | 1 | 1 | 1
Oc1ccccc1CNc1cccc2cccnc12 | 0.3 | 66* | 0.5 | 52* | 0.7
NC(=S)NNc1cccc2cccnc12 | 0.3 | 72* | 1 | 39 | 0.6
Cc1cccc(CC(=O)N2CCC(N3CCC(C(=O)N4CCOCC4)CC3)CC2)c1 | 0.4 | 55* | 1 | 14 | 1
COc1ccc(NC(=O)C(c2ccccn2)N(C(C)=O)c2ccc(C)cc2)cc1 (stereo unspecified) | 0.9 | 7 | 0.8 | 17 | 1
C/C(=N\NC(=O)CNc1cccc(C(F)(F)F)c1)c1ccc(Br)cc1 | 0.9 | 14 | 0.8 | 4 | 0.8
O=C(Nc1ccc(-n2nncc2-c2ccco2)cc1)c1cc2ccccc2oc1=O | 0.8 | 25 | 1 | 5 | 1
O=S(=O)(/N=C/c1c(O)ccc2ccccc12)c1cccs1 | 0.7 | 32 | 0.7 | 57* | 0.6
COc1cc2nc(=S)n3[nH]c(COc4ccccc4C)nc3c2cc1OC | 0.1 | 91* | 1.1 | 5 | 0.9
Cc1ccc(-c2n[nH]c(=S)n2/N=C/C=C/c2ccccc2[N+](=O)[O-])cc1 | 0.4 | 55* | 1 | 1 | 0.9
CC(=C/c1ccccc1)/C=N/n1c(-c2ccncc2)n[nH]c1=S | 0.3 | 66* | 0.7 | 9 | 0.7
CSc1nc(N(CCO)CCO)c2sc3nc(-c4ccco4)c4c(c3c2n1)CCC4 | 0.5 | 54* | 1.4 | 7 | 1.2
COc1ccc(C(CNC(=O)c2ccccc2SC)N(C)C)cc1 (stereo unspecified) | 1 | 4 | 1.1 | 1 | 1
O=C(COc1cc(F)ccc1[N+](=O)[O-])NCCCc1ccccc1 | 1 | 2 | 1 | 1 | 1
ON1C(c2ccc(Cl)cc2Cl)N(O)[C@H]2CCCC[C@H]21 (stereo partly specified) | 1 | -1 | 1.1 | 13 | 1.3
COc1ccc(/C=N/Nc2cc(N(C)C)nc(N(C)C)n2)cc1 | 0.7 | 33 | 0.4 | 48 | 0.4
CCCc1nc2c(c(=O)c3ccccc3n2C)c(=O)n1-c1ccc(F)cc1 | 0.2 | 78* | 1.3 | 1 | 1.2
CCOC(=O)c1c(C)oc2c1cc(O)c1ccccc12 | 0.9 | 15 | 0.5 | 35 | 0.9
O=C(NNC(=S)NC(=O)c1cccnc1)c1ccc(Cl)cc1 | 0.6 | 36 | 1.1 | 3 | 0.8
O=C(C1=C[C@@H](c2ccc3c(c2)OCO3)C[C@@H](OCCCCO)O1)N1CCN(Cc2ccc3c(c2)OCO3)CC1 | 0.8 | 18 | 0.9 | 8 | 0.9
COc1ccc(-n2c(-c3ccc(Br)cc3)c[n+]3c2CCC3)cc1 | 1 | 1 | 0.9 | -2 | 0.9
Nc1c(C(=O)NC2CCCC2)c2nc3ccccc3nc2n1N | 0.5 | 50* | 0.8 | 2 | 0.8
